Activity calls are given as the source filed them. The rule behind the calls is not given here.
Columns and labels:
Mus musculus [1] = assay: Anticonvulsant activity against maximal electroshock-induced seizures in Swiss albino mouse at 300 mg/kg, ip after 0.5 hrs; format: functional, organism-based; set-up: dose 300 mg/kg
How it was run: (§1)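 Male Swiss albino mice (18–25 g) received the compound suspended in 5% gum acacia/water, i.p. at 30, 100 and 300 mg/kg (one to four animals per dose). Maximal electroshock was applied at 0.5 and 4 h. Protection meant abolition of the hind limb tonic extensor component. The lowest dose protecting half or more of the mice was recorded.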

Mus musculus [2] = assay: Anticonvulsant activity against subcutaneous pentylenetetrazole-induced seizures in ip dosed Swiss albino mouse assessed as minimum effective dose after 0.5 hrs; format: functional; settings: read-out: MED
How it was run: (§2)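 Male Swiss albino mice (18–25 g) were dosed i.p. with the compound in 5% gum acacia/water at 30, 100 or 300 mg/kg. Thirty minutes later they received PTZ 85 mg/kg (CD97) and were watched for seizures over 4 h. Readings at 0.5 and 4 h gave the lowest dose active in half or more of the animals. Myoclonic jerks were noted separately.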

Mus musculus [3] = assay: Anticonvulsant activity against subcutaneous pentylenetetrazole-induced seizures in Swiss albino mouse at 300 mg/kg, ip after 4 hrs; format: functional, organism-based; set-up: dose 300 mg/kg; how it was run: as §2
Mus musculus [4] = assay: Anticonvulsant activity against maximal electroshock-induced seizures in Swiss albino mouse at 300 mg/kg, ip after 4 hrs; format: functional, organism-based; set-up: dose 300 mg/kg; how it was run: as §1
Mus musculus [5] = assay: Neurotoxicity in ip dosed Swiss albino mouse assessed as impair in motor coordination at 300 mg/kg, ip after 0.5 hrs by rotarod test; format: toxicity, organism-based; set-up: dose 300 mg/kg, route intraperitoneal; settings: in vivo
How it was run: (§3)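 Rotarod motor-impairment test in male Swiss albino mice dosed i.p. at 30, 100 or 300 mg/kg in 5% gum acacia/water. Mice that fell off the rotating rod within 30 s during pretraining were excluded. The dose at which animals fell off was recorded at 0.5 and 4 h.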

Mus musculus [6] = assay: Neurotoxicity in ip dosed Swiss albino mouse assessed as minimum dose required to cause impair in motor coordination after 4 hrs by rotarod test; format: toxicity, organism-based; settings: in vivo; how it was run: as §3
Mus musculus [7] = assay: Toxicity in subcutaneous pentylenetetrazole-induced Swiss albino mouse assessed as death at 30 to 300 mg/kg, ip after 4 hrs; format: organism-based; set-up: dose 30-300 mg/kg
How it was run: (§4)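 Male Swiss albino mice (18–25 g) given compound suspended in 5% gum acacia/water, i.p. at 30, 100 or 300 mg/kg, one to four animals per dose. PTZ at 85 mg/kg was injected 30 min after compound. Animals were examined 0.5 and 4 h after administration, and death following tonic extension was noted. The maximum dose was 300 mg/kg.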

Mus musculus [8] = assay: Anticonvulsant activity against maximal electroshock-induced seizures in ip dosed Swiss albino mouse assessed as minimum effective dose after 4 hrs; format: functional; settings: read-out: MED; how it was run: as §1
Mus musculus [9] = assay: Neurotoxicity in ip dosed Swiss albino mouse assessed as minimum dose required to cause impair in motor coordination after 0.5 hrs by rotarod test; format: toxicity, organism-based; settings: in vivo; how it was run: as §3
Mus musculus [10] = assay: Neurotoxicity in ip dosed Swiss albino mouse assessed as impair in motor coordination at 300 mg/kg, ip after 4 hrs by rotarod test; format: toxicity, organism-based; set-up: dose 300 mg/kg, route intraperitoneal; settings: in vivo; how it was run: as §3
Mus musculus [11] = assay: Toxicity in subcutaneous pentylenetetrazole-induced Swiss albino mouse assessed as myoclonic jerks at 300 mg/kg, ip after 0.5 hrs; format: organism-based; set-up: dose 300 mg/kg; how it was run: as §2
Mus musculus [12] = assay: Anticonvulsant activity against subcutaneous pentylenetetrazole-induced seizures in ip dosed Swiss albino mouse assessed as minimum effective dose after 4 hrs; format: functional; settings: read-out: MED; how it was run: as §2
Mus musculus [13] = assay: Anticonvulsant activity against subcutaneous pentylenetetrazole-induced seizures in Swiss albino mouse at 300 mg/kg, ip after 0.5 hrs; format: functional, organism-based; set-up: dose 300 mg/kg; how it was run: as §2
Mus musculus [14] = assay: Anticonvulsant activity against maximal electroshock-induced seizures in ip dosed Swiss albino mouse assessed as minimum effective dose after 0.5 hrs; format: functional; settings: read-out: MED; how it was run: as §1
Mus musculus [15] = assay: Toxicity in subcutaneous pentylenetetrazole-induced Swiss albino mouse assessed as myoclonic jerks at 100 mg/kg, ip after 0.5 hrs; format: organism-based; set-up: dose 100 mg/kg; how it was run: as §2
Mus musculus [16] = assay: Restoration of GSH level in subcutaneous pentylenetetrazole treated Swiss albino mouse brain assessed per gram of tissue at 100 mg/kg, ip after 4 hrs; format: functional; settings: route intraperitoneal
How it was run: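 Brains were taken from PTZ-treated mice 4 h after 100 mg/kg i.p. dosing. Tissue was deproteinized with an equal volume of 10% TCA for 2 h at 4 °C and centrifuged at 2000 g for 15 min. The supernatant was mixed with 0.4 M Tris (pH 8.9) containing 0.02 M EDTA, and 0.01 M DTNB was added before spectrophotometric reading. n = 6.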

Mus musculus [17] = assay: Restoration of SOD activity in subcutaneous pentylenetetrazole treated Swiss albino mouse brain assessed per mg of protein at 100 mg/kg, ip after 4 hrs; format: functional; settings: route intraperitoneal
How it was run: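 The ethanol phase of an ethanol/chloroform (5:3) extract of brain supernatant was used, from PTZ-treated mice 4 h after 100 mg/kg i.p. Superoxide was generated by xanthine–xanthine oxidase at pH 10.2 with NBT, 20 min at 25 °C. The reaction was stopped with CuCl2 and read at 560 nm. One unit gives 50% inhibition of NBT reduction; results are expressed as U/mg protein. n = 6.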

Mus musculus [18] = assay: Reduction of lipid peroxidation in subcutaneous pentylenetetrazole treated Swiss albino mouse brain assessed reduction of malondialdehyde level per mg of protein at 100 mg/kg, ip after 4 hrs by TBARS assay; format: functional; settings: route intraperitoneal
How it was run: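 PTZ-treated mice were dosed at 100 mg/kg i.p. and decapitated 4 h after the last injection. Brains were homogenized in four volumes of ice-cold 50 mM Tris-HCl, pH 7.4, and spun at 3000 × g for 15 min. TBARS in the supernatant was read at 532 nm in the upper organic layer and expressed as nmol MDA/mg protein. n = 6, mean ± S.E.M.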

Mus musculus [19] = assay: Restoration of GSH peroxidase activity in subcutaneous pentylenetetrazole treated Swiss albino mouse brain assessed per mg of protein at 100 mg/kg, ip after 4 hrs; format: functional; settings: route intraperitoneal
How it was run: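 Brain homogenate came from PTZ-treated mice 4 h after 100 mg/kg i.p. dosing, using the 10500 × g supernatant. Samples were equilibrated 5 min at 25 °C, started with H2O2, and A340 was followed for 5 min. n = 6.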

Mus musculus [20] = assay: Toxicity in subcutaneous pentylenetetrazole-induced Swiss albino mouse assessed as death at 30 to 300 mg/kg, ip after 0.5 hrs; format: organism-based; set-up: dose 30-300 mg/kg; how it was run: as §4

O=C(N/N=C/c1ccccc1Cl)Nc1cccc2ccccc12 was tested, and the Activity (Mus musculus [1]) was “inactive”, the minimal effective dose (Mus musculus [2]) was 300 mg/kg and the Activity (Mus musculus [3]) was “inactive”. For the same molecule, the Activity (Mus musculus [4]) was “inactive”, the Activity (Mus musculus [5]) was “Non-toxic” and the Activity (Mus musculus [6]) was 300 mg/kg.

With O=C(N/N=C/c1ccc(F)cc1)Nc1cccc2ccccc12 the Activity (Mus musculus [1]) was “inactive”, the minimal effective dose (Mus musculus [2]) was 300 mg/kg and the Activity (Mus musculus [5]) was “Non-toxic”. For the same molecule, the Activity (Mus musculus [6]) was 100 mg/kg, the Activity (Mus musculus [7]) was “Toxic” and the minimal effective dose (Mus musculus [8]) was 300 mg/kg.

With C/C(=N\NC(=O)Nc1cccc2ccccc12)c1ccc(Cl)cc1 the Activity (Mus musculus [1]) was “inactive”, the Activity (Mus musculus [9]) was 300 mg/kg and the minimal effective dose (Mus musculus [2]) was 300 mg/kg. The Activity (Mus musculus [3]) was “inactive”, the Activity (Mus musculus [10]) was “Non-toxic” and the minimal effective dose (Mus musculus [8]) was 300 mg/kg.

With C/C(=N\NC(=O)Nc1cccc2ccccc12)c1ccc(Cl)cc1Cl the Activity (Mus musculus [1]) was “inactive”, the Activity (Mus musculus [11]) was “Toxic” and the minimal effective dose (Mus musculus [12]) was 300 mg/kg. The Activity (Mus musculus [5]) was “Non-toxic”, the Activity (Mus musculus [6]) was 300 mg/kg and the minimal effective dose (Mus musculus [8]) was 300 mg/kg.

In the case of O=C(N/N=C/c1ccc(O)cc1)Nc1cccc2ccccc12, the Activity (Mus musculus [9]) is reported as 100 mg/kg, the Activity (Mus musculus [13]) is reported as “inactive” and the minimal effective dose (Mus musculus [14]) is reported as 100 mg/kg. For the same molecule, the Activity (Mus musculus [3]) was “inactive”, the Activity (Mus musculus [4]) was “inactive” and the Activity (Mus musculus [6]) was 300 mg/kg.

CN(C)c1ccc(/C=N/NC(=O)Nc2cccc3ccccc23)cc1 gave an Activity (Mus musculus [9]) of 100 mg/kg, a minimal effective dose (Mus musculus [14]) of 100 mg/kg and a minimal effective dose (Mus musculus [12]) of 300 mg/kg. The Activity (Mus musculus [6]) was 100 mg/kg, the Activity (Mus musculus [15]) was “Toxic” and the minimal effective dose (Mus musculus [8]) was 100 mg/kg.

With CCCC(CCC)C(=O)O [VALPROIC ACID] the Activity (Mus musculus [1]) was “inactive”, the minimal effective dose (Mus musculus [2]) was 300 mg/kg and the Activity (Mus musculus [16]) was 22.14 µg. For the same molecule, the Activity (Mus musculus [3]) was “inactive”, the Activity (Mus musculus [17]) was 1.82 U and the Activity (Mus musculus [4]) was “inactive”. The Activity (Mus musculus [5]) was “Non-toxic”, the Activity (Mus musculus [18]) was 1.96 nmol and the Activity (Mus musculus [10]) was “Non-toxic”. It also gave an Activity (Mus musculus [19]) of 2.19 U.

For O=C1NC(=O)C(c2ccccc2)(c2ccccc2)N1 [PHENYTOIN], the Activity (Mus musculus [9]) was 100 mg/kg, the Activity (Mus musculus [13]) was “inactive” and the minimal effective dose (Mus musculus [14]) was 30 mg/kg. The Activity (Mus musculus [3]) was “inactive”, the Activity (Mus musculus [6]) was 100 mg/kg and the minimal effective dose (Mus musculus [8]) was 30 mg/kg.

Molecule COc1cc(/C=N/NC(=O)Nc2cccc3ccccc23)ccc1O has an Activity (Mus musculus [9]) of 100 mg/kg, a minimal effective dose (Mus musculus [2]) of 300 mg/kg and a minimal effective dose (Mus musculus [14]) of 300 mg/kg. The Activity (Mus musculus [3]) was “inactive”, the Activity (Mus musculus [4]) was “inactive” and the Activity (Mus musculus [6]) was 100 mg/kg.

In the case of O=C(N/N=C/c1ccccc1)Nc1cccc2ccccc12, the Activity (Mus musculus [9]) is reported as 100 mg/kg, the minimal effective dose (Mus musculus [14]) is reported as 300 mg/kg and the Activity (Mus musculus [20]) is reported as “Toxic”. For the same molecule, the Activity (Mus musculus [3]) was “inactive”, the Activity (Mus musculus [4]) was “inactive” and the Activity (Mus musculus [6]) was 100 mg/kg.

Work on O=C(N/N=C/c1ccc(Cl)cc1Cl)Nc1cccc2ccccc12 yielded a minimal effective dose (Mus musculus [2]) of 300 mg/kg, a minimal effective dose (Mus musculus [14]) of 100 mg/kg and an Activity (Mus musculus [16]) of 21.35 µg. For the same molecule, the Activity (Mus musculus [17]) was 1.69 U, the minimal effective dose (Mus musculus [12]) was 300 mg/kg and the Activity (Mus musculus [5]) was “Non-toxic”. The Activity (Mus musculus [18]) was 2.78 nmol, the Activity (Mus musculus [6]) was 300 mg/kg and the Activity (Mus musculus [19]) was 1.65 U. The minimal effective dose (Mus musculus [8]) was 100 mg/kg.

With COc1ccc(OC)c(/C=N/NC(=O)Nc2cccc3ccccc23)c1 the Activity (Mus musculus [1]) was “inactive”, the Activity (Mus musculus [9]) was 300 mg/kg and the minimal effective dose (Mus musculus [2]) was 300 mg/kg. For the same molecule, the Activity (Mus musculus [3]) was “inactive”, the Activity (Mus musculus [10]) was “Non-toxic” and the minimal effective dose (Mus musculus [8]) was 300 mg/kg.
